aSyn UTR inh: MLPCN primary screen, SNCA 5' untranslated region; alpha-synuclein 5'UTR reporter, inhibitor activity; inhibition, % (tested at 7.5 µM); 0.82% of 300,000 active; AID 1813, 2009; in the data active means inhibition above about 60%; inconclusive means no clear call, values can overlap the other calls;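 further: H4 neuroglioblastoma cells stably carrying SNCA 5'UTR luciferase fusion; 0% = DMSO wells and 100% = positive control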
Mdm2-MdmX inh: inhibitors of human Mdm2-MdmX association, primary screen, cell-based, luminescence, split luciferase, SaOS-2, uHTS | SaOS-2 split-luciferase Mdm2/MdmX complementation | inhibition, % at 8 µM | 3% of 330,000 active | AID 485346, 2010;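 active means inhibition of at least 50% at 8 µM in the primary screen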
Target sequence (O15151 whole entry, looked up): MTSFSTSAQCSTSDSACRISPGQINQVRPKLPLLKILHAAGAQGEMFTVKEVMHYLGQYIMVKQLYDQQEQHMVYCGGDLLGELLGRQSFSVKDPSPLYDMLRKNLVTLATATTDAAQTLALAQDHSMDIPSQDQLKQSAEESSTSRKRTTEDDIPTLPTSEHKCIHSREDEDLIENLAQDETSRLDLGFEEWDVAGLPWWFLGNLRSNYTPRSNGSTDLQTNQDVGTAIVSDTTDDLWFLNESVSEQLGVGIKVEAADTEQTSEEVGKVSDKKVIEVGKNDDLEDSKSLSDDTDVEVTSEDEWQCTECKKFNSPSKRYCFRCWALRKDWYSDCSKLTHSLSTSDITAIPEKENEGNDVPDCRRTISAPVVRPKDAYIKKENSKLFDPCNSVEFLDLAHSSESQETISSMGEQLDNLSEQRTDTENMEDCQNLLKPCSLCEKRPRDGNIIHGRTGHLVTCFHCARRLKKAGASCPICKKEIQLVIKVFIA
Target sequence (Q00987 whole entry, looked up): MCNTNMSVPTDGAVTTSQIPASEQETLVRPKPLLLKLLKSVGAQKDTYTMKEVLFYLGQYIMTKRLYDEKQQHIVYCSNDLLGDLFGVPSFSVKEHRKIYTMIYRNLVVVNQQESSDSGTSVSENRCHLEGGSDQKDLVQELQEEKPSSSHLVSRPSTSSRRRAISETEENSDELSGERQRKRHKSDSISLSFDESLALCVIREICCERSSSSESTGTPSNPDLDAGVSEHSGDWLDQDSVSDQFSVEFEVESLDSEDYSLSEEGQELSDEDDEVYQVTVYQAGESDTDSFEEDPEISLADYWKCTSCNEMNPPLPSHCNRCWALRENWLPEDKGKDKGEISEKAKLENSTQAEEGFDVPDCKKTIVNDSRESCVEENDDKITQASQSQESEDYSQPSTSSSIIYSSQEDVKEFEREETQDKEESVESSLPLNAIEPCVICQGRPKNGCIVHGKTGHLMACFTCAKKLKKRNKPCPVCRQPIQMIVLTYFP
T cruzi repl: inhibitors of intracellular T. cruzi growth, primary screen, luminescence, NIH3T3 host cells; T. cruzi beta-gal in NIH3T3, 90 h; inhibition, % (test concentration not listed); 1.4% of 300,000 active;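 active means mean inhibition across valid replicates above about 55%, limit read from the data; inconclusive means mean below that limit but half or more replicates reach it; inactive means mean below it, under half of replicates reach it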;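 further: signal also drops with host cell toxicity which is not excluded here; 0% = plate median of DMSO wells and 100% = zero luminescence signal; higher percent means less beta-gal luminescence so fewer parasites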
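System: mouse NIH/3T3 fibroblasts infected with β-gal-expressing T. cruzi Tulahuen C4 / Input: NIH/3T3 cells, 5,000 per well / Buffer or medium: Low-serum DMEM with 2% FBS / Probe or stimulus: 5000 reporter trypomastigotes per well / Schedule: ≥90 h infection period, 3 h prior cell attachment / Measured by: GalScreen luminescence, 60 min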
SKKanGAS inh: S. pyogenes SKKanGAS growth inhibitors in kanamycin, primary screen, streptokinase expression inhibitor project, SKKanGAS strain, BacTiter-Glo luminescence. 6 h. inhibition, % at 7.5 µM. 1.3% of 300,000 active. AID 1662, 2009;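 active means mean replicate score, as percent of positive control median, at least 50; inconclusive means mean below 50 but one replicate at or above 50; inactive means mean and every replicate below 50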;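 further: strain carries kanamycin resistance gene driven by streptokinase promoter and grows in 40 µg/ml kanamycin; loss of luminescence reflects streptokinase promoter inhibition or plain growth inhibition; 0% = median of DMSO wells and 100% = positive control at its reference dose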
CSC inhib: cancer stem cell viability inhibitors, primary screen, luminescence; inhibition, % at 7.5 µM; 1.1% of 300,000 active; AID 2717, 2010; cancer stem cell-like cells viability; in the data active means inhibition above about 75%; inconclusive means no clear call, values can overlap the other calls; tested in HMLE shEcad cells
Active calls of the source: *. The list is not random: actives were taken first. Their share in the collection is about 5.4%.

What do the screens show for `N/C(=N\OC(=O)Nc1ccccc1)c1ncc([N+](=O)[O-])s1`?
aSyn UTR inh: -94.2; Mdm2-MdmX inh: 30.1; T cruzi repl: 9.2; SKKanGAS inh: 13.0; CSC inhib: 15.8

How did Cc1cccc(NC(=O)C2CC(O)CN2C(=O)Oc2ccccc2)c1 (centres undefined) do in these assays?
aSyn UTR inh: 7.9; Mdm2-MdmX inh: -6.6; T cruzi repl: -13.4; SKKanGAS inh: -2.3

What do the screens show for `Cc1ccccc1C(=O)N1CCN(c2ccccn2)CC1`?
aSyn UTR inh: -10.8; Mdm2-MdmX inh: 18.8; T cruzi repl: -10.7; SKKanGAS inh: -3.4; CSC inhib: -23.9

Results for Cc1[nH]c2ccccc2c1C(c1ccccn1)c1c(C)[nH]c2ccccc12 ?
aSyn UTR inh: -11.3; Mdm2-MdmX inh: 36.1; T cruzi repl: 29.6; SKKanGAS inh: 71.6*; CSC inhib: -6.7

Results for CCOC(=O)c1cnc(-n2nc(C)cc2C)nc1NCc1ccc2c(c1)OCO2 ?
aSyn UTR inh: 6.8; Mdm2-MdmX inh: 32.3; T cruzi repl: 70.2*; SKKanGAS inh: 48.1; CSC inhib: -4.2

What do the screens show for `Cn1c(-c2c(N)n(CCc3ccccc3)c3nc4ccccc4nc23)nc2ccccc21`?
aSyn UTR inh: -37.5; Mdm2-MdmX inh: 46.7; T cruzi repl: 51.6; SKKanGAS inh: 104.2*; CSC inhib: 40.1

How did CCN(CC)CCOC(=O)c1ccc(NC(=O)CCCN2C(=O)S/C(=C/c3ccc(OC)cc3)C2=S)cc1 do in these assays?
aSyn UTR inh: 96.5*; Mdm2-MdmX inh: 48.1; T cruzi repl: inconclusive; SKKanGAS inh: 22.6; CSC inhib: 22.7

Results for COc1cccc(NC(=O)COC(=O)c2cc(=O)c3ccccc3o2)c1 ?
Mdm2-MdmX inh: -6.7

What do the screens show for `COc1cc(C(=O)N/N=C/c2ccc3c(c2)c2ccccc2n3C)ccc1O`?
aSyn UTR inh: -117.0; Mdm2-MdmX inh: 47.3; T cruzi repl: -2.2; SKKanGAS inh: 50.8*; CSC inhib: 39.9

How did Cc1nnc(N2CCOCC2)c2nn(-c3ccccc3)c(C)c12 do in these assays?
aSyn UTR inh: 5.1; Mdm2-MdmX inh: 9.9; T cruzi repl: -10.1; SKKanGAS inh: -2.8; CSC inhib: -0.1

What do the screens show for `Oc1ccc(Nc2nc(NCC3CCCO3)c3ccccc3n2)cc1` (centres undefined)?
aSyn UTR inh: -31.0; Mdm2-MdmX inh: 37.2; T cruzi repl: 50.3; SKKanGAS inh: -4.6

What do the screens show for `N#Cc1c(-c2ccccc2)nc(SCc2ccc(Cl)cc2)[nH]c1=O`?
aSyn UTR inh: 12.3; Mdm2-MdmX inh: 17.0; T cruzi repl: -19.6; SKKanGAS inh: 61.3*; CSC inhib: 104.3*

How did CCc1nnc(NS(=O)(=O)c2ccc(NC(=S)NC(=O)/C=C/c3ccc(C(C)C)cc3)cc2)s1 do in these assays?
aSyn UTR inh: 27.7; Mdm2-MdmX inh: 1.7; T cruzi repl: -3.3; SKKanGAS inh: 87.3*; CSC inhib: 52.3

Results for COc1ccc(/C=N/NC(=O)Cc2csc(Nc3cccc(C(F)(F)F)c3)n2)cc1C ?
aSyn UTR inh: -0.6; Mdm2-MdmX inh: 7.6; T cruzi repl: 22.4; SKKanGAS inh: 76.8*; CSC inhib: 34.2

How did CC(=O)c1ccc(Oc2ccc(C(C)=O)cc2)cc1 do in these assays?
aSyn UTR inh: -95.8; Mdm2-MdmX inh: -7.4; T cruzi repl: -11.9; SKKanGAS inh: -2.6; CSC inhib: 1.4

How did Cc1ccc(C(=O)NC(=S)NNC(=O)COc2ccccc2C)cc1 do in these assays?
aSyn UTR inh: -17.3; Mdm2-MdmX inh: 23.0; T cruzi repl: 32.3; SKKanGAS inh: 117.9*; CSC inhib: 14.5

How did O=C(CSc1n[nH]c(=O)n1C1CC1)NCc1ccccc1 do in these assays?
aSyn UTR inh: -2.7; Mdm2-MdmX inh: 28.3; T cruzi repl: -2.5; SKKanGAS inh: -7.5; CSC inhib: -2.1

How did CCc1ccc(CN(C)C(=O)c2cc(COc3ccc(OC)cc3Cl)on2)nc1 do in these assays?
aSyn UTR inh: -169.7; Mdm2-MdmX inh: -42.0; T cruzi repl: 0.7; SKKanGAS inh: -6.6; CSC inhib: 5.9

Results for O=[N+]([O-])c1cc(Cl)cc(/C=N/NC(=S)Nc2ccc(S(=O)(=O)N3CCOCC3)cc2)c1O ?
aSyn UTR inh: -7.3; Mdm2-MdmX inh: 7.2; T cruzi repl: 14.5; SKKanGAS inh: 93.8*; CSC inhib: 22.7

What do the screens show for `C=C(C)COc1ccc(-c2[nH]ncc2Oc2ccccc2OCC)c(O)c1`?
aSyn UTR inh: 16.2; Mdm2-MdmX inh: 30.5; SKKanGAS inh: 76.5*; CSC inhib: inconclusive

How did Cc1[nH]c2ccccc2c1C(=O)CSc1nc2cc(S(=O)(=O)N3CCCCC3)ccc2o1 do in these assays?
aSyn UTR inh: -23.1; Mdm2-MdmX inh: 13.3; T cruzi repl: 56.7*; SKKanGAS inh: 16.7; CSC inhib: -3.1

What do the screens show for `CC(NC(=O)Cn1ncc(Cl)c(Cl)c1=O)C12CC3CC(CC(C3)C1)C2` (centres undefined)?
aSyn UTR inh: 88.0*; T cruzi repl: 32.2; SKKanGAS inh: 14.9; CSC inhib: 116.2*

How did CCC(=O)NNC(=S)NC(=O)c1ccc(C)cc1 do in these assays?
aSyn UTR inh: -38.8; Mdm2-MdmX inh: 4.5; T cruzi repl: -2.0; SKKanGAS inh: 22.1; CSC inhib: -7.9

How did COc1ccc2c(c1)sc(=N)n2C do in these assays?
aSyn UTR inh: -5.8; Mdm2-MdmX inh: 21.4; T cruzi repl: 72.0*; SKKanGAS inh: 1.3; CSC inhib: -12.3

Results for O=S(=O)(c1ccccc1)N1CCN=C1SCc1c(F)cccc1Cl ?
aSyn UTR inh: 8.0; Mdm2-MdmX inh: 22.4; T cruzi repl: 10.0; SKKanGAS inh: 64.1*; CSC inhib: -7.5

What do the screens show for `CC(=O)Nc1nonc1NC(C)=O`?
aSyn UTR inh: -9.7; Mdm2-MdmX inh: -20.7; T cruzi repl: -1.3; SKKanGAS inh: 0.2; CSC inhib: 2.7

What do the screens show for `Cc1ccc(C2(c3noc(CN4CCC(c5ccncc5)CC4)n3)CCCC2)cc1`?
aSyn UTR inh: -16.5; Mdm2-MdmX inh: -22.3; T cruzi repl: 49.1; SKKanGAS inh: 7.7; CSC inhib: 91.8*

What do the screens show for `COCCCN1CCN(C2Cc3ccccc3Sc3ccc(Cl)cc32)CC1` (centres undefined)?
aSyn UTR inh: -13.1; Mdm2-MdmX inh: 43.2; T cruzi repl: 28.3; SKKanGAS inh: 4.9; CSC inhib: 4.8

How did Cc1cn(CCOc2ccc(Cl)cc2)c(=O)[nH]c1=O do in these assays?
aSyn UTR inh: -3.6; Mdm2-MdmX inh: 34.0; T cruzi repl: -5.3; SKKanGAS inh: -6.1; CSC inhib: -25.3

How did CCCN1CCC(=NNc2ccc(S(=O)(=O)N(CC)CC)cc2[N+](=O)[O-])CC1 do in these assays?
aSyn UTR inh: 78.9*; Mdm2-MdmX inh: 39.6; T cruzi repl: 8.0; SKKanGAS inh: 2.9; CSC inhib: 48.1

Compound activity (PubChem BioAssay)
